Scp1 inh – Scp-1 (human) phosphatase inhibition. inhibition, % at 20 µM. hit rate 0.88% among 340,000. Q9GZU7. Recombinant Scp1, phosphopeptide, malachite green phosphate absorbance. AID 493091;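 active = inhibition above about 50% at 20 µM, limit read from the data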;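 note: plate controls were DMSO wells with enzyme for no effect and wells lacking enzyme for full effect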
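Times: enzyme reaction 45 min at room temperature, colour 5 min, stabilisation 30 min. Material: SCP-1 catalytic fragment, aa 76-261. Medium: Acidic Tris acetate buffer with magnesium and detergent. Signal: colorimetric free-phosphate detection, absorbance 630 nm. Read-out basis: % inhibition of SCP-1 phosphate liberation. Reagent: Phosphorylated 17-residue peptide substrate.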
LMPTP inh – LMPTP (human) inhibition | P24666 | recombinant LMPTP-A, OMFP fluorogenic substrate, fluorescence intensity | inhibition, % at 20 µM | hit rate 0.22% among 360,000;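 active = compounds that cut the enzyme signal by at least half of the control window in the single-dose screen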;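 note: plate controls were DMSO wells with enzyme plus substrate for no effect and substrate without enzyme for full effect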
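Test system: LMPTP-A phosphatase enzyme; input: 0.625 nM LMPTP-A final; reagent: OMFP substrate, 400 µM final; compound dosing: 20 µM single dose, 3% DMSO; incubation: 50 min dark incubation at room temperature; measured by: endpoint fluorescence intensity from OMFP dephosphorylation; measure: % inhibition relative to no-enzyme and uninhibited control wells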
UBC9 SUMO inh – blocks human SUMOylation mediated by UBC9; P63279; HTRF SUMOylation assay, SAE1/SAE2 + UBC9, in vitro; inhibition, % at 35 µM; hit rate 0.36% among 290,000; AID 2006; in the data active = inhibition above about 50%, passing the limit was not always enough; inconclusive = no clear call, values can overlap the other calls
SUMO1 PPI mod – modulators of human SUMO1-mediated protein-protein interactions; P63165; SUMO1 binding to a labelled peptide, TR-FRET, 1 h; inhibition, % at 20 µM; hit rate 0.33% among 360,000; AID 602429; in the data active = inhibition above about 37%
Target sequence (P63165 whole entry, looked up): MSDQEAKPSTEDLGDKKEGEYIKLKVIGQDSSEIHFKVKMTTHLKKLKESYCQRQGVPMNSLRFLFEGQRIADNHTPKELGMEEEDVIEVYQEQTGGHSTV
DNMT1 inh – DNMT1 (human) enzyme inhibition. DNMT1 molecular beacon, Hinp1I cleavage, fluorescence. inhibition (reported as % activation of signal), % at 10 µM. hit rate 0.83% among 360,000; in the data active = inhibition above about 50%
STEP block – STEP (human) phosphatase inhibition. P54829. recombinant STEP, OMFP fluorogenic substrate, fluorescence. inhibition, % at 20 µM. hit rate 0.25% among 360,000. AID 588621;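 active = inhibition at 20 µM, scaled per plate between control wells, above about 37%, limit read from the data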;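 note: 0% = DMSO with enzyme and substrate and 100% = substrate only without enzyme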
Target sequence (P54829 whole entry, looked up): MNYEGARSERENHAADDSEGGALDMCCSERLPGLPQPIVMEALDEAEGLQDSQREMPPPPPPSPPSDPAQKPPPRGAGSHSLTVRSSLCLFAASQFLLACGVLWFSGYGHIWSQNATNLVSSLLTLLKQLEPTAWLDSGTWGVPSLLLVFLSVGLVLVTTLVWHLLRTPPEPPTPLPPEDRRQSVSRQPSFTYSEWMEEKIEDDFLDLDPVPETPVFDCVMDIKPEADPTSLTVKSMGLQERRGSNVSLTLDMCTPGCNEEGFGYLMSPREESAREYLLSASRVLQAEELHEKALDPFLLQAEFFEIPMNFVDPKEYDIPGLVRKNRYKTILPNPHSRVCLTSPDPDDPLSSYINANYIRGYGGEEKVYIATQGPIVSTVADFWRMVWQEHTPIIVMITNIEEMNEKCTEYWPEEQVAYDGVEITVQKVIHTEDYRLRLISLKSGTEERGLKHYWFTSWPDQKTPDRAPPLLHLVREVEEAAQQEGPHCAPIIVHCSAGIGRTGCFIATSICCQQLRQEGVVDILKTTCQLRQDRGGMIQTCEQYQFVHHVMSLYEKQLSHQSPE
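Material: STEP (striatal-enriched tyrosine phosphatase) enzyme, cell-free | Medium: 50 mM Bis-Tris pH 6.0 with 2.5 mM DTT and 0.005% Tween 20 | Read-out: Percent inhibition scaled to no-enzyme and uninhibited-enzyme controls, plate-pattern corrected | Signal: Fluorescence read at 480 nm ex / 540 nm em | Times: 20 min reaction, room temperature, in the dark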
* = called active by the depositor; ? = inconclusive; . = no result given. A selection: hits, their analogues and other compounds. The true share with any hit is near 1.9%.

SMILES | Scp1 inh | LMPTP inh | UBC9 SUMO inh | SUMO1 PPI mod | DNMT1 inh | STEP block
Nc1ccc(-c2nc3ccc(N)cc3[nH]2)cc1 | -11 | 27 | 66* | 11 | -18 | -4
Cc1nc(SCC(=O)N2CCCCC2)c2c(C)c(C)sc2n1 | -5 | -1 | -1 | 5 | 2 | 2
O=[N+]([O-])c1ccc(Cl)c2c1C1C=CCC1C(c1ccccn1)N2 (stereo not drawn) | -3 | 14 | 22 | 17 | 51* | 4
CC1(C2(O)CCCCC2)NCCc2ccccc21 (stereo not drawn) | -7 | 3 | . | 2 | 3 | -1
Cc1oc2c(c(C)cc3oc(=O)c(CC(=O)NCCC(=O)O)c(C)c32)c1C | 12 | -5 | 40 | -5 | 4 | -2
O=C(c1cc2cc(Br)ccc2oc1=O)N1CCN(c2ccccn2)CC1 | 3 | 0 | 7 | -7 | 2 | -2
Cc1cc(C)n(Cc2ccc(NC(=O)c3c([N+](=O)[O-])c(C)nn3C)cc2)n1 | -3 | -1 | 2 | -15 | -8 | 2
Cc1c(Cl)cccc1NC(=S)N1CCCCCC1 | 5 | -1 | -2 | -3 | 6 | 4
Cc1ccc2nc(-c3cc(-c4ccccc4)no3)cn2c1 | 0 | 6 | 8 | 62* | 27 | 2
COc1ccc(NC(=O)Cn2ncc(Cl)c(Cl)c2=O)cc1S(=O)(=O)N1CCOCC1 | 99* | 5 | 22 | 0 | 15 | 4
Cc1cccn2c(=O)c(/C=C(\C#N)C(=O)NCc3ccco3)c(N3CCOCC3)nc12 | -8 | 8 | 27 | -17 | 3 | 4
CCc1nc(N)nc(N)c1-c1ccc(Cl)cc1 | -1 | 56* | 25 | 8 | 1 | 0
CN(CCNC(=O)c1cc2c(=O)n(C)c3ccccc3c2n1C)Cc1ccccc1 | -16 | 0 | 5 | 5 | 1 | 0
CCOC(=O)N1CCC(N2Cc3cccc(C(=O)NCc4ccc(OC)cc4)c3C2=O)CC1 | . | . | 6 | . | . | .
Cc1cc(C(=O)CN2C(=O)C(=O)N(CC(C)C)C2=O)c(C)n1C1CC1 | -6 | -2 | . | -10 | 0 | -1
Cc1ccc2c(nc3s/c(=C\c4ccc(-c5ccccc5C(=O)O)o4)c(=O)n32)c1C | 76* | 11 | 29 | 18 | 63* | 34
O=C(CCc1nnc(CCCCc2ccccc2)o1)NCCCc1cccnc1 | -11 | 1 | 12 | 1 | 3 | 2
Cc1ccc(C(=O)OCC(=O)NCc2cccs2)s1 | -6 | -1 | . | 3 | 1 | 2
CCN(CC)c1ccc(/C=N/NC(=O)CNC(=O)C2COc3ccccc3O2)c(O)c1 (stereo not drawn) | -9 | 0 | 51* | -15 | -12 | 0
N/C(=N\OC(=O)c1ccc(OCC(F)(F)F)nc1)c1ccc(Cl)cc1 | -10 | -2 | 3 | 8 | 8 | 1
O=C(NCCN1C(=O)C2C3C=CC(C3)C2C1=O)Nc1cccnc1 (stereo not drawn) | 18 | -1 | 4 | 0 | 0 | 1
Cc1ccc(CNS(=O)(=O)NCc2ccc(Cl)cc2)cc1 | -7 | 1 | 21 | 0 | 8 | -4
CCOc1ccc(CNC(=O)CS(=O)(=O)Cc2nc(-c3ccc(OC)cc3)oc2C)cc1 | -19 | 1 | 19 | -9 | -1 | 2
O=C1NC(=S)N/C1=C\c1ccccc1OCc1ccc(C(=O)O)cc1 | 3 | 0 | 8 | -8 | 3 | 3
Cc1cc(C)cc(Oc2coc3c(CN(C)C)c(O)ccc3c2=O)c1 | -14 | -1 | 51* | 2 | -2 | 0
SMILES | Scp1 inh | LMPTP inh | UBC9 SUMO inh | SUMO1 PPI mod | DNMT1 inh | STEP block
CCNC(=O)Oc1ccc[nH]c1=O | -11 | -3 | 88* | 0 | -3 | 0
CC1(C(=O)NCc2ccccc2)CN(S(C)(=O)=O)CC(=O)N1C1CC1 (stereo not drawn) | . | 0 | . | -2 | . | .
CC(C)Nc1ncnc2c1cnn2-c1ccc(Cl)cc1 | -2 | 1 | -10 | 1 | 86* | -4
CSc1nc(N(CCO)CCO)c2sc3nc(-c4ccco4)c4c(c3c2n1)CCC4 | 81* | 68* | 62* | 74* | 96* | 56*
NC(=S)NNc1cccc2cccnc12 | 4 | 50* | 92* | 11 | -11 | 3
Cc1ccc(C(=O)NN2C(=O)C3C(C2=O)C2C=CC3C23CC3)cc1 (stereo not drawn) | 1 | -1 | 7 | 60* | 0 | 0
O=C1NC[C@@H](CCCCN2C[C@H](Cc3ccc(O)cc3)N(CCc3ccc(O)cc3)C(=O)C2=O)N(CCc2ccccc2)C1=O | . | 2 | . | 10 | . | .
c1ccc(CNc2nc(NCCc3ccncc3)c3sccc3n2)cc1 | . | 87* | . | -1 | -2 | 4
CCn1cc(C(=O)O)c(=O)c2cc(F)c(N3CCN(C(=S)NC(=O)c4cccc(F)c4)CC3)cc21 | -25 | 66* | 22 | 4 | 2 | -2
CC(=O)Nc1ccc(Nc2c([N+](=O)[O-])c(=O)n(-c3ccccc3)c3ccccc23)cc1 | -5 | 15 | 18 | -1 | 6 | -1
CCOc1cc2c(C#N)c(N3CCOCC3)nc(N)c2c(N)n1 | 12 | 9 | 97* | 12 | 18 | 1
Cn1c(SCC(=O)Nc2ccc3nc(SCC(=O)N4CCCC4)sc3c2)nnc1-c1ccccc1 | 102* | . | 43 | . | . | .
O=C(COC(=O)c1ccc(F)c(S(=O)(=O)N2CCOCC2)c1)Nc1ccc2[nH]c(=O)[nH]c2c1 | -2 | -2 | . | 61* | -1 | -2
O=C(Nc1ccc(Cl)cc1)C1CCCN(c2ncnc3c2nc2n3CCCCC2)C1 (stereo not drawn) | 1 | 1 | 1 | 4 | -4 | -1
N#Cc1nnn(-c2cc(Cl)cc(Cl)c2)c1N | -10 | 1 | 8 | 2 | 1 | 2
O=C(O)COc1ccc(/C=N/NC(=O)c2ccc(-c3csc(Nc4ccc(Cl)cc4)n3)cc2)cc1 | 100* | 92* | 86* | 121* | -66 | 93*
O=C1c2ccccc2-c2onc3ccc(NCCCn4ccnc4)c1c23 | -2 | . | -102 | . | . | .
COC(=O)Oc1nsnc1N1CCOCC1 | 70* | 1 | -6 | 2 | 2 | 34
Cc1ccc(-n2c(O)c(C=Nc3ccccc3-c3n[nH]c(=S)[nH]c3=O)c3ccccc3c2=O)c(C)c1 | -8 | 3 | 53* | 2 | 8 | 3
O=c1c2ccccc2oc2nc3ccn(Cc4ccncc4)c(=O)c3cc12 | . | . | 68* | . | . | .
CN(C)c1ccc(/C=N/N=C2/NC(=O)/C(=C/c3ccc([N+](=O)[O-])cc3)S2)cc1 | -2 | 4 | 6 | -30 | 66* | 7
CCN(CC)S(=O)(=O)c1cc(NC(=O)Cn2ncc(Cl)c(Cl)c2=O)ccc1C | 89* | 24 | 66* | -1 | 50 | -1

Screens deposited in PubChem BioAssay by Sanford-Burnham Center for Chemical Genomics.
